Activity calls are given as the source filed them. No cut-off for these calls is given here.
Columns and labels:
[1] = biological target: Platelet-derived growth factor receptor (Mus musculus, UniProt P05622+P26618); experiment: Inhibition of endogenous PDGFR in Swiss3T3 fibroblasts
[2] = biological target: T1, Receptor-type tyrosine-protein kinase FLT3 (Homo sapiens, UniProt P36888); experiment: Inhibition of endogenous FLT3 in EOL1 cells; format: cell-based
T1 sequence (P36888 whole entry): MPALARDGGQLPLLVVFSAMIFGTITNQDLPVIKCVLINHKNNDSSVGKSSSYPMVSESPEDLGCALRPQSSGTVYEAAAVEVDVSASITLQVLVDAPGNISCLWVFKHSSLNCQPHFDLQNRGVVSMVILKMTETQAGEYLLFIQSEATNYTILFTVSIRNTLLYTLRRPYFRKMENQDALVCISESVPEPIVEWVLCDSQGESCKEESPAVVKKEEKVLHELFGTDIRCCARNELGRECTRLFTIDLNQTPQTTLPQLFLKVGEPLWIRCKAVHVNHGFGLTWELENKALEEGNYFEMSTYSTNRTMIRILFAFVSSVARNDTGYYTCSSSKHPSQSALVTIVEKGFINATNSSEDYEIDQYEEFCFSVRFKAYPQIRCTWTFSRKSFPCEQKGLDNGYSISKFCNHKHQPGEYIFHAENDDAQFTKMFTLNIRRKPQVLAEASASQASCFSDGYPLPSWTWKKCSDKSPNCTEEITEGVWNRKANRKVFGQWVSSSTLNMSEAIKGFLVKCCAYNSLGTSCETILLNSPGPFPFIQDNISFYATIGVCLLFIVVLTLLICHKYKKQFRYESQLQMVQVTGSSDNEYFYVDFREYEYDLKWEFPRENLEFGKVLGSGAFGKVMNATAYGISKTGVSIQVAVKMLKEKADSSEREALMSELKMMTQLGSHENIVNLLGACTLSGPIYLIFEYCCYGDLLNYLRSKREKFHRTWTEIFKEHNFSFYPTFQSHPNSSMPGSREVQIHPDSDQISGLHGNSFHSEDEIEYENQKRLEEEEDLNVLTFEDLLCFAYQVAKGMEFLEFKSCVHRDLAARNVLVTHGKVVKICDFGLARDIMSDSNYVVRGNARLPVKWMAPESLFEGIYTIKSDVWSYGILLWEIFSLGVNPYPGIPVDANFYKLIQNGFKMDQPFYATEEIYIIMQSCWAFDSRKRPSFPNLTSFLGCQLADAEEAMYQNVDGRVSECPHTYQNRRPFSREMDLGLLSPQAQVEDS

[3] = biological target: Platelet-derived growth factor receptor beta (Homo sapiens, UniProt P09619); experiment: Inhibition of human PDGFR beta
Platelet-derived growth factor receptor beta, sequence (P09619 whole entry, the tested form may be a part): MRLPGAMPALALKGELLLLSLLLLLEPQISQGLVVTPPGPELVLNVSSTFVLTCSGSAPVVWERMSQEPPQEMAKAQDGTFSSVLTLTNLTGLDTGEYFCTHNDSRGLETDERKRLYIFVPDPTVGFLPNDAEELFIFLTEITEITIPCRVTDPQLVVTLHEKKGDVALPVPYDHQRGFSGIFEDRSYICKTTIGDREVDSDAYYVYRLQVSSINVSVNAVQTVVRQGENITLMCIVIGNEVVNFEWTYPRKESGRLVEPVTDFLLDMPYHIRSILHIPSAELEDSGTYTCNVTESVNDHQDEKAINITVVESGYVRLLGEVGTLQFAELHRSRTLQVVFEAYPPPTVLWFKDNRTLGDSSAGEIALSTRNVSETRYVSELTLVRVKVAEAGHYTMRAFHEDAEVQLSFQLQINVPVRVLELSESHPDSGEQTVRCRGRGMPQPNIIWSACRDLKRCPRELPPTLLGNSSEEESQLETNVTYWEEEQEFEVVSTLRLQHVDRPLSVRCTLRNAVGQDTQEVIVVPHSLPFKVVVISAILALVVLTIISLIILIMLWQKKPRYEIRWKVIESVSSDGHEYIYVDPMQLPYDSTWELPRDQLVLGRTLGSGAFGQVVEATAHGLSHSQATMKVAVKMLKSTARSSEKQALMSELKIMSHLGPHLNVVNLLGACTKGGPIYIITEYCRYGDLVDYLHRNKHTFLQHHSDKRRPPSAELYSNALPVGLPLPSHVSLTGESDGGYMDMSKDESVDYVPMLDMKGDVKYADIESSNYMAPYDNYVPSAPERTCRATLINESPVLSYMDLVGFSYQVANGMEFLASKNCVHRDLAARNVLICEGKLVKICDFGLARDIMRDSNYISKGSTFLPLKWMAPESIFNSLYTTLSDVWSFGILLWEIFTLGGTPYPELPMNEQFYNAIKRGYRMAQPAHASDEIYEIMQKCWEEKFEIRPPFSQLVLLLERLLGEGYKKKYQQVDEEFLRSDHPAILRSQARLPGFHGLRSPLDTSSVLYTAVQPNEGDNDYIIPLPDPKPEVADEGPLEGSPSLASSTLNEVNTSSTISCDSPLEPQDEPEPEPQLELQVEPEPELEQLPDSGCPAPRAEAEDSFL

[4] = biological target: Bcr/Abl fusion protein (Homo sapiens, UniProt P00519); experiment: Inhibition of oncogenic Bcr-Abl kinase in K562 cells; format: cell-based
Bcr/Abl fusion protein, sequence (P00519 whole entry, the tested form may be a part): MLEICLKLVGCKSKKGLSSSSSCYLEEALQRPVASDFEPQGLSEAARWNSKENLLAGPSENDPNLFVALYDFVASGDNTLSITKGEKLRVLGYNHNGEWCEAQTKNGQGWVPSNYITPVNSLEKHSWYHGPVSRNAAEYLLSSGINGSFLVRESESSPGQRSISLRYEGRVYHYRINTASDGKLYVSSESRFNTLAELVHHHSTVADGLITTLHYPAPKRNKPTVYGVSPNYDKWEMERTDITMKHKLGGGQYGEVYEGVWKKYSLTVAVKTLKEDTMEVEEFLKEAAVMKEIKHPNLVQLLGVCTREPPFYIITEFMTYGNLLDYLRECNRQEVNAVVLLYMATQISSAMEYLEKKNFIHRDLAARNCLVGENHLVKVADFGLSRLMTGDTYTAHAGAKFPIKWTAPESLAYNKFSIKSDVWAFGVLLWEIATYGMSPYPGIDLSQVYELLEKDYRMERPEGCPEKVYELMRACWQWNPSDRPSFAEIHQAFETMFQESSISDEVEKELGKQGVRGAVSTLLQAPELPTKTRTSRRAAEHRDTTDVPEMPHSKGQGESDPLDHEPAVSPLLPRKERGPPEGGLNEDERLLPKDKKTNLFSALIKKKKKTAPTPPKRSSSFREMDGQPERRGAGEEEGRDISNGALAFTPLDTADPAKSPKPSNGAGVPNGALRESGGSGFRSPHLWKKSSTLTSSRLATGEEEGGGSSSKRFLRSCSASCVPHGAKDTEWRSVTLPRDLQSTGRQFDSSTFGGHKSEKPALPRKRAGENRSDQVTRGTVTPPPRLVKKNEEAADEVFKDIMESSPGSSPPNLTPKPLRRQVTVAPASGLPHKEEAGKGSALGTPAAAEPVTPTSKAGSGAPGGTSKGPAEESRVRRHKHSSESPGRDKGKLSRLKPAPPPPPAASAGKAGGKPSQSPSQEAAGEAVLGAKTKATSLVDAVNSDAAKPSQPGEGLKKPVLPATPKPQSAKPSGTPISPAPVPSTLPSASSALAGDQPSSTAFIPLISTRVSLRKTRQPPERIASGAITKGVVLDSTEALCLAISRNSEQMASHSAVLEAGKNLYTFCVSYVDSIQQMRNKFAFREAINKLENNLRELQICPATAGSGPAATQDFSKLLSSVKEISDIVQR
Bcr/Abl fusion protein, sequence (P11274 whole entry, further chain, the tested form may be a part): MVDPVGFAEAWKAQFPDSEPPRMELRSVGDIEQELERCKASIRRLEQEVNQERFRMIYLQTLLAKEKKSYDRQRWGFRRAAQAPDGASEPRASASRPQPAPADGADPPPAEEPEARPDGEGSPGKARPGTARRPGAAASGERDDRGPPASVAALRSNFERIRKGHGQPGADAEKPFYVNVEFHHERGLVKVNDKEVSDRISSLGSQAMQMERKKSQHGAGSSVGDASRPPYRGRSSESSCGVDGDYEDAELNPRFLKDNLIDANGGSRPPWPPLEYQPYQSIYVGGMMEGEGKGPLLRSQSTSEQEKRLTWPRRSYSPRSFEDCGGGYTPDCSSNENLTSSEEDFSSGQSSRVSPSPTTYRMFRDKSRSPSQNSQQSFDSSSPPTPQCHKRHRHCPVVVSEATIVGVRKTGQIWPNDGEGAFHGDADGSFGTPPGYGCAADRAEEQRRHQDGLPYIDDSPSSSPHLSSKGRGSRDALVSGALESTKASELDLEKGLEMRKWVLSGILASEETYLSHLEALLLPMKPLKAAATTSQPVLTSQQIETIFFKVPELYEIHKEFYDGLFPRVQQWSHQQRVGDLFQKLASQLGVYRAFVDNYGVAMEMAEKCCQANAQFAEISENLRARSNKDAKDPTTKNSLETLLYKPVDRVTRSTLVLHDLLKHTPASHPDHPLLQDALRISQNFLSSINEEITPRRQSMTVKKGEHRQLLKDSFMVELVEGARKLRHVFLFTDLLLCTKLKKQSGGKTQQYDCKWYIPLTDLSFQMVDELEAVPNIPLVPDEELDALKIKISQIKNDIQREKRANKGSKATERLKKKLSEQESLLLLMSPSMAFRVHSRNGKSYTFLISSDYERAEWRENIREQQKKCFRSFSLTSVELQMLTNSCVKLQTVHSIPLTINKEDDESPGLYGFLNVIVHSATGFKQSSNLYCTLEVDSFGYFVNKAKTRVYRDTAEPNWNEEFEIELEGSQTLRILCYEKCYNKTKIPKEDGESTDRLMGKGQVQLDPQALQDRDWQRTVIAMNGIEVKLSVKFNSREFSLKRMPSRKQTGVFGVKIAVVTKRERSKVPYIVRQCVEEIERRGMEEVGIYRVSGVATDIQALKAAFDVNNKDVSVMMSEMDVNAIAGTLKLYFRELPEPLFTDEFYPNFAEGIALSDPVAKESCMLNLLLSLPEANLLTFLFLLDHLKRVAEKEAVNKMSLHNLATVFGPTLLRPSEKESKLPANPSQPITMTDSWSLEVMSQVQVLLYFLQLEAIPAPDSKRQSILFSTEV
Procedure, shortened: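 K562 cells, 2 × 10⁶ in 1 mL serum-free RPMI1640, inhibitor or 1% DMSO at 37 °C for 2 h; lysates immunoblotted with anti-pAbl and anti-Abl to gauge Bcr-Abl autophosphorylation.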

[5] = biological target: T1, Receptor-type tyrosine-protein kinase FLT3; experiment: Inhibition of human FLT3
[6] = biological target: Tyrosine-protein kinase ABL1 (Homo sapiens, UniProt P00519); experiment: Inhibition of recombinant Abl
Tyrosine-protein kinase ABL1, sequence (P00519 whole entry, the tested form may be a part): as the sequence (P00519 whole entry, the tested form may be a part) above
Procedure, shortened: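 0.5 µg GST-c-Abl catalytic domain preincubated 10 min on ice with inhibitor (DMSO stock) in 50 mM Tris-HCl pH 7.5, 10 mM MgCl₂, 10 µM orthovanadate, 1 mM DTT; [³²Pγ]ATP, final ATP 111 nM, 30 °C 30 min; SDS-PAGE; autophosphorylation radioactivity normalized to Coomassie-stained protein.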

[7] = biological target: Mast/stem cell growth factor receptor Kit (Homo sapiens) (UniProt P10721); experiment: Inhibition of DNA synthesis in IL3 dependent FDC-P1 cells expressing KIT D814V mutant; format: functional, cell-based
Mast/stem cell growth factor receptor Kit (Homo sapiens), sequence (P10721 whole entry): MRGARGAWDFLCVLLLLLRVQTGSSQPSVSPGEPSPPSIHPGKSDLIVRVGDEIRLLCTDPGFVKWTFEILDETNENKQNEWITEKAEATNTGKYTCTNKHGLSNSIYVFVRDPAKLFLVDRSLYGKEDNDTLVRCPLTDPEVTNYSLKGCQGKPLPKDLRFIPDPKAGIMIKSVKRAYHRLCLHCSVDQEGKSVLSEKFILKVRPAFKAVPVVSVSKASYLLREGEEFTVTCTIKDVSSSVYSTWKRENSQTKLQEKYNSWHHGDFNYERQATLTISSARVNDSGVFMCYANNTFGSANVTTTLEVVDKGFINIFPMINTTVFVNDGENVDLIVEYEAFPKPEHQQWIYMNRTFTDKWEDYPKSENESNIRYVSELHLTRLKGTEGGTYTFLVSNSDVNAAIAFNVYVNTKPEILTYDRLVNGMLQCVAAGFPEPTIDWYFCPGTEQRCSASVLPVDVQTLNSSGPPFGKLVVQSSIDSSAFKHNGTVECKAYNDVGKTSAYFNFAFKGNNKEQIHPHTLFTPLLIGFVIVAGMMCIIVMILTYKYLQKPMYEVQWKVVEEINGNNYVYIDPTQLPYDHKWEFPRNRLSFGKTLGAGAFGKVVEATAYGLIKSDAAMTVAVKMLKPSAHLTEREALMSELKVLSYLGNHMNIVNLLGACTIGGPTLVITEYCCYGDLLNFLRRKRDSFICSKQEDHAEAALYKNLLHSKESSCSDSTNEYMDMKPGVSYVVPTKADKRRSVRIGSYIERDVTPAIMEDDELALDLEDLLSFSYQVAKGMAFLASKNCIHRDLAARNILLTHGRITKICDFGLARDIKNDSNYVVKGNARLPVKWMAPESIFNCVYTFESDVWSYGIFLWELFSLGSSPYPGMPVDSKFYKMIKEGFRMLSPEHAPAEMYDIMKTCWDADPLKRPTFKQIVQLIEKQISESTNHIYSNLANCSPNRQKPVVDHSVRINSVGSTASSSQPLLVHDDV
Procedure, shortened: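 Parental FDC-P1 cells or FDC-P1 lines expressing KIT variants treated 42 h with compound, with or without IL-3 or stem cell factor; DNA synthesis measured as [³H]thymidine incorporation.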

Row | IC50 [1] | SMILES | other results
1 | 730 nM | O=C(c1cc2cc(O)ccc2[nH]1)c1cc2cc(F)ccc2[nH]1 | –
2 | 960 nM | COc1cccc2[nH]c(C(=O)c3cc4cc(O)ccc4[nH]3)cc12 | –
3 | 2800 nM | COc1ccc2cc(C(=O)c3cc4cc(OCCN(C)C)ccc4[nH]3)[nH]c2c1 | –
4 | 590 nM | O=C(c1cc2cc(O)ccc2[nH]1)c1cc2ccc(F)cc2[nH]1 | –
5 | 500 nM | O=C(c1cc2cc(F)ccc2[nH]1)c1cc2cc(OCCN3CCCCC3)ccc2[nH]1 | –
6 | > 30000 nM | COc1ccc2[nH]c(Cc3cc4ccccc4[nH]3)cc2c1 | IC50 [2]: > 30000 nM
7 | 760 nM | O=C(c1cc2ccccc2[nH]1)c1cc2cc(F)ccc2[nH]1 | –
8 | 510 nM | COc1ccc2[nH]c(C(=O)c3cc4ccc(C)cc4[nH]3)cc2c1 | –
9 | 3500 nM | Cc1ccc2[nH]c(C(=O)c3cc4cc(O)ccc4[nH]3)cc2c1 | –
10 | 4400 nM | CCc1cccc2cc(C(=O)c3cc4cc(O)ccc4[nH]3)[nH]c12 | –
11 | 2900 nM | COc1cccc2cc(C(=O)c3cc4cc(O)ccc4[nH]3)[nH]c12 | –
12 | > 30000 nM | COc1ccc2[nH]c(C(=O)c3cc4c(Cl)cccc4[nH]3)cc2c1 | –
13 | 1000 nM | O=C(c1cc2ccccc2[nH]1)c1cc2ccccc2[nH]1 | –
14 | 4030 nM | COc1ccc2[nH]c(C(=O)c3cc4c(C)cccc4[nH]3)cc2c1 | –
15 | 1200 nM | Cc1cccc2[nH]c(C(=O)c3cc4cc(F)ccc4[nH]3)cc12 | –
16 | 8500 nM | COc1ccc2[nH]c(C(=O)c3cc4cc(Br)ccc4[nH]3)cc2c1 | –
17 | > 30000 nM | COc1ccc2[nH]c(Cc3cc4cc(F)ccc4[nH]3)cc2c1 | IC50 [2]: > 30000 nM
18 | 620 nM | O=C(c1cc2cc(O)ccc2[nH]1)c1cc2c(F)cccc2[nH]1 | –
19 | 300 nM | O=C(c1cc2cc(O)ccc2[nH]1)c1cc2cc(O)ccc2[nH]1 | IC50 [3]: 171 nM; IC50 [4]: 4200 nM; IC50 [5]: 33 nM; IC50 [6]: 1300 nM; IC50 [2]: 40 nM
20 | 10000 nM | O=C(c1cc2ccccc2[nH]1)c1cc2cc(Oc3ccccc3)ccc2[nH]1 | –

Row | IC50 [1] | SMILES | other results
21 | 580 nM | Cc1ccc2cc(C(=O)c3cc4cc(O)ccc4[nH]3)[nH]c2c1 | –
22 | 8100 nM | COc1ccc2[nH]c(C(=O)c3cc4c(F)cccc4[nH]3)cc2c1 | –
23 | 1500 nM | COc1cccc2[nH]c(C(=O)c3cc4ccccc4[nH]3)cc12 | –
24 | 5800 nM | O=C(c1cc2cc(F)ccc2[nH]1)c1cc2cc(OCc3ccccc3)ccc2[nH]1 | IC50 [2]: > 30000 nM
25 | 5400 nM | Cc1cc2ncc(-c3ccccc3)nc2cc1C [AG1295] | IC50 [2]: 1100 nM
26 | 960 nM | Cc1cccc2[nH]c(C(=O)c3cc4cc(O)ccc4[nH]3)cc12 | IC50 [3]: 458 nM; Activity [7]: inactive
27 | 6100 nM | O=C(c1cc2cc(O)ccc2[nH]1)c1cc2c(Br)cccc2[nH]1 | –
28 | > 30000 nM | COc1ccc2[nH]c(C(=O)c3cc4cccc(Cl)c4[nH]3)cc2c1 | IC50 [2]: > 30000 nM
29 | 4800 nM | O=C(c1cc2cc(O)ccc2[nH]1)c1cc2cccc(F)c2[nH]1 | IC50 [2]: > 30000 nM
30 | 200 nM | O=C(c1cc2ccccc2[nH]1)c1cc2cc(O)ccc2[nH]1 | IC50 [2]: 570 nM
31 | 400 nM | COc1ccc2[nH]c(C(=O)c3cc4cc(F)ccc4[nH]3)cc2c1 | –
32 | 1000 nM | COc1ccc2cc(C(=O)c3cc4cc(OCCN5CCCCC5)ccc4[nH]3)[nH]c2c1 | –
33 | > 30000 nM | COc1ccc2cc(C(=O)c3cc4cc(OCc5ccccc5)ccc4[nH]3)[nH]c2c1 | –
34 | > 30000 nM | COc1ccc2[nH]c(C(=O)c3cc4cc(C)ccc4[nH]3)cc2c1 | –
35 | 650 nM | COc1ccc2cc(C(=O)c3cc4cc(O)ccc4[nH]3)[nH]c2c1 | –
36 | 2500 nM | COc1ccc2[nH]c(C(=O)c3cc4cc(Cl)ccc4[nH]3)cc2c1 | –
37 | 200 nM | COc1ccc2[nH]c(C(=O)c3cc4ccc(Cl)cc4[nH]3)cc2c1 | IC50 [3]: 55 nM
38 | 10000 nM | Cc1cccc2[nH]c(C(=O)c3cc4cc(OCCN5CCCCC5)ccc4[nH]3)cc12 | IC50 [3]: 1200 nM
39 | 840 nM | COc1ccc2[nH]c(C(=O)c3cc4ccc(F)cc4[nH]3)cc2c1 | –
40 | 500 nM | O=C(c1cc2cc(O)ccc2[nH]1)c1cc2c(Cl)cccc2[nH]1 | –
